Assay results: ChEMBL document CHEMBL1147439, “Synthesis and SAR evaluation of 1,2,4-triazoles as A(2A) receptor antagonists” (Bioorg Med Chem Lett, 2004)

Tests used:
[1] = target: T1, Adenosine receptor A2a (Homo sapiens, UniProt P29274); assay: Binding affinity towards human recombinant adenosine A2A receptor by displacement of [3H]SCH-58261 radioligand.
[2] = target: Adenosine receptor A2a (Rattus norvegicus, UniProt P30543); assay: Binding affinity for rat adenosine A2A receptor by displacement of [3H]SCH-58261
[3] = target: T2, Adenosine receptor A1 (Homo sapiens, UniProt P30542); assay: Binding affinity for human adenosine A1 receptor by displacement of [3H]DPCPX
T2 sequence (P30542 whole entry): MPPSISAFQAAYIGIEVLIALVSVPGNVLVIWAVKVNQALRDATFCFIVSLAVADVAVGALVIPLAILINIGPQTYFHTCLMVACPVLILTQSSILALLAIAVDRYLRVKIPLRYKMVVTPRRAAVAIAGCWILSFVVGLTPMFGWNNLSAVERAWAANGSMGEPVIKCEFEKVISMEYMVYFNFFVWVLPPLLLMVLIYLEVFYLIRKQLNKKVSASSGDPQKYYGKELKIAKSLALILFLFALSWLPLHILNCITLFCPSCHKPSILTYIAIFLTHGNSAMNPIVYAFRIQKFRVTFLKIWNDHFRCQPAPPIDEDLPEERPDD
Summary of the method: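 Membranes from cells expressing recombinant human A1 receptor, pre-mixed with adenosine deaminase and SPA beads. Labelled with [3H]DPCPX (0.6 nM final) against 10 concentrations of competitor or buffer. Buffer: Tris-HCl 50 mM pH 7.4, NaCl 120 mM, KCl 5 mM, CaCl2 2 mM, MgCl2 10 mM. Xanthine amine congener defined non-specific binding. Incubated 60 min at room temperature, centrifuged, scintillation counted. Duplicates, at least two experiments; Ki given as mean.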

[4] = Medium permeability in parallel artificial membrane permeation assay; medium; format: functional
[5] = Medium permeability in parallel artificial membrane permeation assay; high; format: functional
[6] = target: T1, Adenosine receptor A2a; assay: Binding affinity for human adenosine A2A receptor by displacement of [3H]SCH-58,261; inactive
[7] = pKa value was determined; format: physicochemical

T1 sequence (P29274 whole entry): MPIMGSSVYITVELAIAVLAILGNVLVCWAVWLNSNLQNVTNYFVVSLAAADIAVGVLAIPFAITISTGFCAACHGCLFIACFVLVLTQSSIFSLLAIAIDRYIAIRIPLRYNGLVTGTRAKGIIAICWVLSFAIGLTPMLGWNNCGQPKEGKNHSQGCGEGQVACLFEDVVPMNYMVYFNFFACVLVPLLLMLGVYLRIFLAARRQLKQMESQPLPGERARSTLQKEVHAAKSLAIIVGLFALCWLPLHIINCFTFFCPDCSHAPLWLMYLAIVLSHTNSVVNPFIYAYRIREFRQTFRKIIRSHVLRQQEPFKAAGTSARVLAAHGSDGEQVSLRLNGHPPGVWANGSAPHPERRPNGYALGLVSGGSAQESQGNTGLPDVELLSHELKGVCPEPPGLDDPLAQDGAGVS
Chain of Adenosine receptor A2a (Rattus norvegicus, UniProt P30543) (P30543 whole entry): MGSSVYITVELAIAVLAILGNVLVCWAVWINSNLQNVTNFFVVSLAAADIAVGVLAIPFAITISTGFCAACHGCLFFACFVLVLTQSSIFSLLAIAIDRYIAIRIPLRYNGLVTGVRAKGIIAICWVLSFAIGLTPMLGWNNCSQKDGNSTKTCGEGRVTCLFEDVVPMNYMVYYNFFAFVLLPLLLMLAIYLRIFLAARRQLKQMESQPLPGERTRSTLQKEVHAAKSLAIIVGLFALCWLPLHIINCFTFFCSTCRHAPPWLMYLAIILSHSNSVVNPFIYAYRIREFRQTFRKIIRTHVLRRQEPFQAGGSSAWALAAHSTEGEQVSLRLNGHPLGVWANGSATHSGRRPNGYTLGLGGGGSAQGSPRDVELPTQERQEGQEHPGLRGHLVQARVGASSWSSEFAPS

| Ki [1] [nM] | SMILES | also measured |
| --- | --- | --- |
| 4200 | COc1cc(/C=N/N=C(\S)Cc2ccccc2)c(O)c(OC)c1 |  |
| 1400 | Oc1ccc(OC(F)(F)F)cc1/C=N/N=C(\S)Cc1ccccc1 |  |
| 100 | S/C(Cc1ccccc1)=N\N=C\c1ccccn1 |  |
| 90 | COc1cccc(-c2nnc(Cc3ccc(Cl)c(Cl)c3)[nH]2)c1OC |  |
| 80 | COc1cccc(-c2n[nH]c(Cc3cccc([N+](=O)[O-])c3)n2)c1 |  |
| 60 | Clc1ccc(Cc2nnc(-c3cnccn3)[nH]2)cc1Cl |  |
| 2000 | S/C(Cc1ccccc1)=N\N=C\c1cnc2ccccc2c1 |  |
| 100 | COc1cccc(-c2n[nH]c(Cc3ccc4ccccc4c3)n2)c1 | Ki [2]: 400 nM; Ki [3]: 2500 nM; Activity [4]: 0.3 10e-6·s cm-1 |
| 700 | COc1cccc(-c2n[nH]c(CC3CCCCC3)n2)c1 |  |
| 20 | COc1cccc(-c2n[nH]c(Cc3cccc(F)c3F)n2)c1 | Ki [2]: 40 nM; Ki [3]: 900 nM; Activity [5]: 3.8 10e-6·s cm-1 |
| 400 | Cn1nc(-c2ccc(N=[N+]=[N-])cc2)nc1-c1cccc(CN2CC=CC2)c1 | Ki [3]: 7300 nM |
| 40 | COc1cccc(-c2n[nH]c(Cc3ccc(Cl)c(Cl)c3)n2)c1 | Ki [3]: 1900 nM |
| 100 | COc1ccc(/C=N/N=C(\S)Cc2ccccc2)c(O)c1 |  |
|  | Cc1ccc(O)c(C2=NN(C(=S)Cc3ccccc3)CC2)c1 | Ki [6]: > 5200 nM |
| > 5200 | Clc1ccc(Cc2nnc(C3CCCNC3)[nH]2)cc1Cl (configuration not stated) |  |
| 1000 | c1cc(CN2CCCC2)cc(-c2n[nH]c(-c3ccc4c(c3)OCCO4)n2)c1 | Ki [3]: 7600 nM |
|  | COc1ccc(O)c(/C=N/NS(=O)(=O)Cc2ccccc2)c1 | pKa [7]: 6.5 |
| 1200 | S/C(Cc1ccccc1)=N\N=C\c1ccc2ccccc2n1 |  |
| 700 | Oc1ccccc1-c1n[nH]c(-c2ccccc2)n1 |  |
| 100 | Clc1ccc(Cc2n[nH]c(-c3ccc4c(c3)OCO4)n2)cc1Cl |  |
| 4700 | COc1cccc(/C=N/N=C(\S)Cc2ccccc2)c1O |  |
| 20 | COc1cccc(-c2n[nH]c(Cc3ccccc3Br)n2)c1 |  |
| > 5200 | COc1cccc(-c2nnc(CN3CCCCC3)[nH]2)c1 |  |
| 1000 | COc1cccc(-c2n[nH]c(CCc3ccc(Cl)c(Cl)c3)n2)c1 | Ki [3]: 1800 nM |
| > 5200 | S/C(Cc1ccccc1)=N\N=C\c1ccccc1 |  |
|  | COc1ccc(O)c(/C=N/NC(=O)Cc2ccccc2)c1 | pKa [7]: 2.9 |
| 20 | COc1ccc(O)c(/C=N/N=C(\S)Cc2ccccc2)c1 | pKa [7]: 6.6 |
| 700 | COc1cccc(-c2nnc(-c3ccc(Cl)c(Cl)c3)[nH]2)c1 | Ki [3]: 6100 nM |
| > 5200 | COc1cccc(O)c1/C=N/N=C(\S)Cc1ccccc1 |  |
| 70 | COc1cccc(-c2nnc(Cc3ccc(F)c(F)c3)[nH]2)c1 |  |

| SMILES | Ki [1] [nM] | also measured |
| --- | --- | --- |
| COc1cccc(-c2n[nH]c(Cc3cccc(Br)c3)n2)c1 | 10 | Ki [2]: 40 nM; Ki [3]: 100 nM; Activity [5]: 1.9 10e-6·s cm-1 |
| COc1cccc(-c2nc(Cc3ccc(C)c(C)c3)n[nH]2)c1 | 20 | Ki [2]: 90 nM; Ki [3]: 1700 nM; Activity [5]: 0.9 10e-6·s cm-1 |
| S/C(Cc1ccccc1)=N\N=C\c1cccnc1 | 5 |  |
| O=[N+]([O-])c1ccc(O)c(/C=N/N=C(\S)Cc2ccccc2)c1 | 10 |  |
